From ChEMBL document CHEMBL1782009, “Synthesis and characterization of new types of halogenated and alkylated imidazolidineiminothiones and a comparative study of their antitumor, antibacterial, and antifungal activities” (Eur J Med Chem, 2011)
Converted amounts (≈) assume the structure as drawn.

Columns and labels:
[1] = Antitumor activity against mouse EAC cells assessed as inhibition of cell viability at 100 ug/ml by Trypan blue assay; type: functional; conditions: Ehrlich
Outline: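 EAC cells were taken by needle aspiration of ascitic fluid from preinoculated mice and diluted 1:10 in saline. Then 0.1 mL of cell suspension, 0.8 mL RPMI 1640 and 0.1 mL compound were incubated 2 h at 37 °C. Dead cells were counted by trypan blue exclusion, and % non-viable = non-viable/total cells × 100.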

Escherichia coli [2] = experiment: Antibacterial activity against Escherichia coli NCTC 10416 at 5 mg/ml after 24 hrs by agar disc diffusion method; type: functional; conditions: NCTC 10416, 24 h, read-out: DIZ
Outline: (§1)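 Agar well-diffusion using 1 cm wells, each loaded with 100 of compound solution (5 mg/mL in DMF). Bacteria were maintained on nutrient agar and plated as a standard suspension. Plates were incubated 24 h at 35 °C, and inhibition zone diameters were measured.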

Micrococcus luteus [3] = experiment: Antibacterial activity against Sarcina lutea ATCC 934 at 5 mg/ml after 24 hrs by agar disc diffusion method; type: functional; conditions: ATCC 934, 24 h, read-out: DIZ; outline: as §1
Bacillus subtilis [4] = experiment: Antibacterial activity against Bacillus subtilis NCTC 1040 at 5 mg/ml after 24 hrs by agar disc diffusion method; type: functional; conditions: NCTC 1040, 24 h, read-out: DIZ; outline: as §1
Staphylococcus aureus [5] = experiment: Antibacterial activity against Staphylococcus aureus NCTC 7447 at 5 mg/ml after 24 hrs by agar disc diffusion method; type: functional; conditions: NCTC 7447, 24 h, read-out: DIZ; outline: as §1
Candida albicans [6] = experiment: Antifungal activity against Candida albicans IMRU 3669 at 5 mg/ml by agar disc diffusion method; type: functional; conditions: read-out: DIZ
Aspergillus flavus [7] = experiment: Antifungal activity against Aspergillus flavus at 5 mg/ml by agar disc diffusion method; type: functional; conditions: read-out: DIZ
Aspergillus flavus [8] = experiment: Antifungal activity against Aspergillus flavus after 72 hrs by macrotube dilution method; type: functional
Outline: (§2)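 Macrotube twofold dilution following CLSI guidelines, with 15 tubes per organism. Tube 1 held 2 mg compound in 2.0 mL DMF and tubes 2–14 held 1.0 mL broth; 1.0 mL was carried serially, and tube 15 was the control. Colonies were suspended in 5.0 mL broth, then 0.2 mL was diluted into 40 mL, and 1.0 mL was added per tube. Bacteria were grown in nutrient broth at 37 °C overnight; fungi in Czapek's Dox at 30 °C for 72 h.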

Candida albicans [9] = experiment: Antifungal activity against Candida albicans IMRU 3669 after 72 hrs by macrotube dilution method; type: functional; conditions: IMRU 3669, 72 h; outline: as §2
Staphylococcus aureus [10] = experiment: Antibacterial activity against Staphylococcus aureus NCTC 7447 by macrotube dilution method; type: functional; outline: as §2
Bacillus subtilis [11] = experiment: Antibacterial activity against Bacillus subtilis NCTC 1040 by macrotube dilution method; type: functional; outline: as §2
Micrococcus luteus [12] = experiment: Antibacterial activity against Sarcina lutea ATCC 934 by macrotube dilution method; type: functional; outline: as §2
Escherichia coli [13] = experiment: Antibacterial activity against Escherichia coli NCTC 10416 by macrotube dilution method; type: functional; outline: as §2
Escherichia coli [14] = experiment: Bactericidal activity against Escherichia coli NCTC 10416 by broth microtiter MIC test; type: functional
Micrococcus luteus [15] = experiment: Bactericidal activity against Sarcina lutea ATCC 934 by broth microtiter MIC test; type: functional
Bacillus subtilis [16] = experiment: Bactericidal activity against Bacillus subtilis NCTC 1040 by broth microtiter MIC test; type: functional
Staphylococcus aureus [17] = experiment: Bactericidal activity against Staphylococcus aureus NCTC 7447 by broth microtiter MIC test; type: functional
Candida albicans [18] = experiment: Fungicidal activity against Candida albicans IMRU 3669 by broth microtiter MIC test; type: functional
Aspergillus flavus [19] = experiment: Fungicidal activity against Aspergillus flavus by broth microtiter MIC test; type: functional
HCT-116 [20] = experiment: Cytotoxicity against human HCT116 cells assessed as surviving fraction at 12.5 ug/ml after 48 hrs by SRB assay relative to control; type: functional
Outline: (§3)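 SRB assay per Skehan: compounds at 5.0, 12.5, 25 and 50 were added to cell monolayers in triplicate wells per dose for 48 h at 37 °C, 5% CO2. Cells were then fixed and stained with SRB, excess stain was removed with acetic acid, and bound dye was recovered in Tris EDTA. Surviving fraction was plotted against concentration, and IC50 was read from the dose–response curves.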

HCT-116 [21] = experiment: Cytotoxicity against human HCT116 cells assessed as surviving fraction at 25 ug/ml after 48 hrs by SRB assay relative to control; type: functional; outline: as §3
HCT-116 [22] = experiment: Cytotoxicity against human HCT116 cells assessed as surviving fraction at 50 ug/ml after 48 hrs by SRB assay relative to control; type: functional; outline: as §3
HCT-116 [23] = experiment: Cytotoxicity against human HCT116 cells after 48 hrs by SRB assay; type: functional, cell-based; conditions: HCT-116, 48 h; outline: as §3
HeLa [24] = experiment: Cytotoxicity against human HeLa cells after 48 hrs by SRB assay; type: functional, cell-based; outline: as §3
MCF7 [25] = experiment: Cytotoxicity against human MCF7 cells after 48 hrs by SRB assay; type: functional, cell-based; conditions: MCF7, 48 h; outline: as §3
HepG2 [26] = experiment: Cytotoxicity against human HepG2 cells assessed as surviving fraction at 5 ug/ml after 48 hrs by SRB assay relative to control; type: functional; outline: as §3
HepG2 [27] = experiment: Cytotoxicity against human HepG2 cells assessed as surviving fraction at 12.5 ug/ml after 48 hrs by SRB assay relative to control; type: functional; outline: as §3
HepG2 [28] = experiment: Cytotoxicity against human HepG2 cells assessed as surviving fraction at 25 ug/ml after 48 hrs by SRB assay relative to control; type: functional; outline: as §3
HepG2 [29] = experiment: Cytotoxicity against human HepG2 cells assessed as surviving fraction at 50 ug/ml after 48 hrs by SRB assay relative to control; type: functional; outline: as §3
HEp-2 [30] = experiment: Cytotoxicity against human Hep2 cells assessed as surviving fraction at 5 ug/ml after 48 hrs by SRB assay relative to control; type: functional; outline: as §3
HEp-2 [31] = experiment: Cytotoxicity against human Hep2 cells assessed as surviving fraction at 12.5 ug/ml after 48 hrs by SRB assay relative to control; type: functional; outline: as §3
HEp-2 [32] = experiment: Cytotoxicity against human Hep2 cells assessed as surviving fraction at 25 ug/ml after 48 hrs by SRB assay relative to control; type: functional; outline: as §3
HEp-2 [33] = experiment: Cytotoxicity against human Hep2 cells assessed as surviving fraction at 50 ug/ml after 48 hrs by SRB assay relative to control; type: functional; outline: as §3
MCF7 [34] = experiment: Cytotoxicity against human MCF7 cells assessed as surviving fraction at 5 ug/ml after 48 hrs by SRB assay relative to control; type: functional; outline: as §3
MCF7 [35] = experiment: Cytotoxicity against human MCF7 cells assessed as surviving fraction at 12.5 ug/ml after 48 hrs by SRB assay relative to control; type: functional; outline: as §3
MCF7 [36] = experiment: Cytotoxicity against human MCF7 cells assessed as surviving fraction at 25 ug/ml after 48 hrs by SRB assay relative to control; type: functional; outline: as §3
MCF7 [37] = experiment: Cytotoxicity against human MCF7 cells assessed as surviving fraction at 50 ug/ml after 48 hrs by SRB assay relative to control; type: functional; outline: as §3
HeLa [38] = experiment: Cytotoxicity against human HeLa cells assessed as surviving fraction at 5 ug/ml after 48 hrs by SRB assay relative to control; type: functional; outline: as §3
HeLa [39] = experiment: Cytotoxicity against human HeLa cells assessed as surviving fraction at 12.5 ug/ml after 48 hrs by SRB assay relative to control; type: functional; outline: as §3
HeLa [40] = experiment: Cytotoxicity against human HeLa cells assessed as surviving fraction at 25 ug/ml after 48 hrs by SRB assay relative to control; type: functional; outline: as §3
HeLa [41] = experiment: Cytotoxicity against human HeLa cells assessed as surviving fraction at 50 ug/ml after 48 hrs by SRB assay relative to control; type: functional; outline: as §3
HCT-116 [42] = experiment: Cytotoxicity against human HCT116 cells assessed as surviving fraction at 5 ug/ml after 48 hrs by SRB assay relative to control; type: functional; outline: as §3
HEp-2 [43] = experiment: Cytotoxicity against human Hep2 cells after 48 hrs by SRB assay; type: functional, cell-based; conditions: HEp-2, 48 h; outline: as §3
HepG2 [44] = experiment: Cytotoxicity against human HepG2 cells after 48 hrs by SRB assay; type: functional, cell-based; conditions: HepG2, 48 h; outline: as §3

Row | SMILES | inhibition at 100 µg/mL [1] [%] | zone of inhibition at 5000 µg/mL (Escherichia coli [2]) [mm] | zone of inhibition at 5000 µg/mL (Micrococcus luteus [3]) [mm] | zone of inhibition at 5000 µg/mL (Bacillus subtilis [4]) [mm] | zone of inhibition at 5000 µg/mL (Staphylococcus aureus [5]) [mm] | zone of inhibition at 5000 µg/mL (Candida albicans [6]) [mm] | zone of inhibition at 5000 µg/mL (Aspergillus flavus [7]) [mm] | Activity (HCT-116 [20]) | Activity (HCT-116 [21]) | Activity (HCT-116 [22]) | IC50 (HCT-116 [23]) [µg/mL] | IC50 (HeLa [24]) [µg/mL] | IC50 (MCF7 [25]) [µg/mL] | Activity (HepG2 [26]) | Activity (HepG2 [27]) | Activity (HepG2 [28]) | Activity (HepG2 [29]) | Activity (HEp-2 [30]) | Activity (HEp-2 [31]) | Activity (HEp-2 [32]) | other results
1 | N=C1C(=S)N(c2ccccc2)C(=O)N1Cc1ccccc1 | 60 | 23.5 | 20 | 21.5 | 22 | 24 | 17 | – | – | – | – | – | – | – | – | – | – | – | – | – | MIC (Aspergillus flavus [8]): 250 µg/mL (≈ 846 µM); MIC (Candida albicans [9]): 64.5 µg/mL (≈ 218 µM); MIC (Staphylococcus aureus [10]): 64.5 µg/mL (≈ 218 µM); MIC (Bacillus subtilis [11]): 64.5 µg/mL (≈ 218 µM); MIC (Micrococcus luteus [12]): 32.3 µg/mL (≈ 109 µM); MIC (Escherichia coli [13]): 16.1 µg/mL (≈ 54.5 µM); MBC (Escherichia coli [14]): 16.1 µg/mL (≈ 54.5 µM); MBC (Micrococcus luteus [15]): 32.3 µg/mL (≈ 109 µM); MBC (Bacillus subtilis [16]): 64.5 µg/mL (≈ 218 µM); MBC (Staphylococcus aureus [17]): 64.5 µg/mL (≈ 218 µM); MFC (Candida albicans [18]): 64.5 µg/mL (≈ 218 µM); MFC (Aspergillus flavus [19]): 250 µg/mL (≈ 846 µM)
2 | COc1ccc(N2C(=O)N(c3ccc(C)cc3)C(=N)C2=S)c(OC)c1 | 70 | 25.5 | 25 | 22.5 | 22 | 17.5 | 14 | 0.15 | 0.2 | 0.26 | 4.04 (≈ 11.4 µM) | 2.97 (≈ 8.36 µM) | 4.34 (≈ 12.2 µM) | 0.6 | 0.22 | 0.23 | 0.24 | 0.6 | 0.31 | 0.16 | Activity (HEp-2 [33]): 0.3; Activity (MCF7 [34]): 0.43; Activity (MCF7 [35]): 0.21; Activity (MCF7 [36]): 0.21; Activity (MCF7 [37]): 0.29; Activity (HeLa [38]): 0.24; Activity (HeLa [39]): 0.14; Activity (HeLa [40]): 0.22; Activity (HeLa [41]): 0.26; Activity (HCT-116 [42]): 0.38; IC50 (HEp-2 [43]): 7.09 µg/mL (≈ 19.9 µM); IC50 (HepG2 [44]): 6.78 µg/mL (≈ 19.1 µM)
3 | N=C1C(=S)N(c2ccc(Cl)cc2)C(=O)N1Cc1ccccc1 | 80 | 22 | 20 | 21 | 21 | 22 | 18 | 0.22 | 0.16 | 0.28 | 4.19 (≈ 12.7 µM) | 9.68 (≈ 29.4 µM) | 4.65 (≈ 14.1 µM) | 0.45 | 0.22 | 0.21 | 0.3 | 0.24 | 0.22 | 0.16 | Activity (HEp-2 [33]): 0.28; Activity (MCF7 [34]): 0.49; Activity (MCF7 [35]): 0.12; Activity (MCF7 [36]): 0.16; Activity (MCF7 [37]): 0.2; Activity (HeLa [38]): 0.44; Activity (HeLa [39]): 0.18; Activity (HeLa [40]): 0.29; Activity (HeLa [41]): 0.33; Activity (HCT-116 [42]): 0.24; IC50 (HEp-2 [43]): 3.28 µg/mL (≈ 9.95 µM); IC50 (HepG2 [44]): 4.34 µg/mL (≈ 13.2 µM)
